Experimental data: publication PMC4893934 (European journal of medicinal chemistry, 2016)
Values joined by “and” are separate entries in the source; they are usually repeats but may differ in a detail not shown here. Equal values may be shown once.

Assays:
[1] = biological target: IDH1-R132H (Homo sapiens, UniProt O75874, R132H); experiment: Mutant IDH1 inhibition assay with purified enzyme; type: biochemical; conditions: for IC50: IC50 against the mutant IDH1, purified IDH1-R132H enzyme; for inhibition at 392 µM: read-out: maximal enzyme inhibition (inhibitory efficiency), purified IDH1-R132H enzyme, tested range 0.19 – 392 µM
IDH1-R132H, sequence (O75874 whole entry R132H): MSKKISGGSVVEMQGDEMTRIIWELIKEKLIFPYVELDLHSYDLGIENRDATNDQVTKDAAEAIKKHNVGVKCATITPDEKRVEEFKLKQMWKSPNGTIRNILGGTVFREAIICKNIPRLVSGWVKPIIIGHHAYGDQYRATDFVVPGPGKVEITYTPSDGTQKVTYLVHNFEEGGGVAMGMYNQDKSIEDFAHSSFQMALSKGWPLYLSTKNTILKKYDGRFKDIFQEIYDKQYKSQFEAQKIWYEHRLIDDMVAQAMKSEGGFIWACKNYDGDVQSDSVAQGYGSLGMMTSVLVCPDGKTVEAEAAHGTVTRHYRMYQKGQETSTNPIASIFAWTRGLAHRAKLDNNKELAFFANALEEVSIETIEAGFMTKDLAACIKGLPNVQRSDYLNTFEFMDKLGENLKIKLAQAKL

[2] = test system: mutant IDH1 activity (2-HG production) in IDH1-R132H-mutated astrocytoma cell line; type: cell-based; conditions: 50 µM, 8 h post-incubation, IDH1-mutated astrocytoma cells
How it was run: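 Isogenic anaplastic astrocytoma lines (WHO grade III-derived subclone with native IDH1-R132H; WT-IDH1 control) were seeded in duplicate at 30,000/well. At confluency, medium was replaced with test compound at 50 µM final (from 20 mM DMSO stock), n=2/experiment, under standard culture conditions. Supernatant was sampled at 4 and 8 h and stored at -80°C. D-2-HG was measured by LC-MS/MS. Controls were vehicle-treated mutant and WT cells.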

[3] = biological target: mutant IDH1-R132H enzyme; conditions: read-out: IC50 against the mutant IDH1-R132H enzyme; cited from earlier work
[4] = test system: IDH1-R132H mutant and WT-IDH1 astrocytoma cell lines; experiment: Cell uptake studies of labeled inhibitors; type: cell-based; conditions: for cell uptake, % of the added activity: mutant IDH1 cell line
How it was run: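 IDH1-R132H and isogenic WT-IDH1 astrocytoma cells were plated about 24 h ahead at 20,000–30,000/well, then PBS-washed. Cells were incubated with radioiodinated test compound (~3.7 kBq/well) in culture medium at 37°C, 5% CO2, for 0.25–4 h. Co-incubation used unlabeled analog (0–100 µM) for 3 h, or 0.1%/1% versus 10% FBS. After ice-cold PBS washes and 5 min RT lysis, lysate, supernatant and washes were gamma-counted. Uptake is % incubation dose/well.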

[5] = Tissue distribution studies; type: in vivo, BALB/C mice; conditions: for Biodistribution, Bladder / Biodistribution, Blood / Biodistribution, Bone / Biodistribution, Brain / Biodistribution, Heart / Biodistribution, Intestines / Biodistribution, Kidneys / Biodistribution, Liver / Biodistribution, Lungs / Biodistribution, Muscle / Biodistribution, Skin / Biodistribution, Spleen / Biodistribution, Stomach / Biodistribution, Thyroid: mean ± SD, n=5
[6] = 5 min after i.v. injection, listed as 125I-labeled 1

SMILES: CCCCc1ccc(NS(=O)(=O)c2ccc(C)c(C(=O)N3CCN(c4ccccc4I)CC3)c2)cc1 [Compound 1, N-(4-Butylphenyl)-3-(4-(2-iodophenyl)piperazine-1-carbonyl)-4-methylbenzenesulfonamide]
- IC50 ([1]; 0.19 – 392 µM): 1.7 µM and ~2 µM
- inhibition at 392 µM [1]: ~100%
- decrease of 2-HG concentration in mutant IDH1 cell supernatants [2]: 43%

SMILES: CCCCc1ccc(NS(=O)(=O)c2ccc(C)c(C(=O)N3CCN(c4ccc(I)cc4)CC3)c2)cc1 [Compound 2, N-(4-Butylphenyl)-3-(4-(4-iodophenyl)piperazine-1-carbonyl)-4-methylbenzenesulfonamide]
- activity against mutant IDH1 (in words) ([1]; purified IDH1-R132H enzyme, 0.19 – 392 µM): did not show any significant activity

SMILES: CCCCc1ccc(NS(=O)(=O)c2ccc(C)c(C(=O)N3CCN(c4ccccc4OCCF)CC3)c2)cc1 [Compound 4, N-(4-Butylphenyl)-3-(4-(2-(2-fluoroethoxy)phenyl)piperazine-1-carbonyl)-4-methylbenzenesulfonamide]
- IC50 ([1]; 0.19 – 392 µM): 2.3 µM and ~2 µM
- inhibition at 392 µM [1]: ~100%
- decrease of 2-HG concentration in mutant IDH1 cell supernatants [2]: 50%

SMILES: CCCCc1ccc(NS(=O)(=O)c2ccc(C)c(C(=O)N3CCN(c4ccc(OCCF)cc4)CC3)c2)cc1 [Compound 5, N-(4-Butylphenyl)-3-(4-(4-(2-fluoroethoxy)phenyl)piperazine-1-carbonyl)-4-methylbenzenesulfonamide]
- IC50 ([1]; 0.19 – 392 µM): 1.2 µM
- maximal enzyme inhibition (inhibitory efficiency) ([1]; purified IDH1-R132H enzyme, tested range 0.19 – 392 µM, 392 µM): 26.4%
- inhibition at 392 µM [1]: ~30%

SMILES: COc1ccccc1N1CCN(C(=O)c2cc(S(=O)(=O)Nc3ccc(CCCF)cc3)ccc2C)CC1 [Compound 6, N-(4-(3-Fluoropropyl)phenyl)-3-(4-(2-methoxyphenyl)piperazine-1-carbonyl)-4-methylbenzenesulfonamide]
- IC50 ([1]; 0.19 – 392 µM): 2.7 µM
- inhibition at 392 µM [1]: 99%

SMILES: COc1ccccc1N1CCN(C(=O)c2cc(S(=O)(=O)Nc3ccc(CCCCF)cc3)ccc2C)CC1 [Compound 7, N-(4-(4-Fluorobutyl)phenyl)-3-(4-(2-methoxyphenyl)piperazine-1-carbonyl)-4-methylbenzenesulfonamide]
- IC50 ([1]; 0.19 – 392 µM): 2.4 µM
- inhibition at 392 µM [1]: 81%

SMILES: CCCCc1ccc(NS(=O)(=O)c2ccc(C)c(C(=O)N3CCN(c4ccccc4OC)CC3)c2)cc1 [Compound A, N-(4-butylphenyl)-3-(4-(2-methoxyphenyl)piperazine-1-carbonyl)-4-methylbenzenesulfonamide, reference compound]
- IC50 [3]: < 1 µM
- IC50 ([1]; 0.19 – 392 µM): 2.2 µM
- inhibition at 392 µM [1]: ~100%

SMILES: CCCCc1ccc(NS(=O)(=O)c2ccc(C)c(C(=O)N3CCN(c4ccccc4[125I])CC3)c2)cc1 [[^125I]1, N-(4-Butylphenyl)-3-(4-(2-[^125I]iodophenyl)piperazine-1-carbonyl)-4-methylbenzenesulfonamide]
- average uptake ratio mutant-IDH1 / WT-IDH1 cell lines ([4]; 2 h incubation): 1.66
- maximal increase in uptake versus no-carrier-added tracer ([4]; co-incubation with 10 µM unlabeled 1, 3 h): 53 fold
- cell uptake, % of the added activity ([4]; 15 min incubation): about 0.5%
- cell uptake, % of the added activity ([4]; 3 h incubation): 0.80 ± 0.04%
- uptake in the brain ([5]; 1 – 4 h after injection): ≤ 0.07 %ID/g
- Biodistribution, Bladder ([5]; 5 min after i.v. injection): 0.03 ± 0.01 %ID
- Biodistribution, Blood ([5]; 5 min after i.v. injection): about 12 %ID
- Biodistribution, Bone ([5]; 5 min after i.v. injection): 3.92 ± 1.45 %ID
- Biodistribution, Brain ([5]; 5 min after i.v. injection): 0.15 ± 0.05 %ID
- Biodistribution, Heart ([5]; 5 min after i.v. injection): 1.11 ± 0.39 %ID
- Biodistribution, Intestines ([5]; 5 min after i.v. injection): 6.37 ± 5.80 %ID
- Biodistribution, Kidneys ([5]; 5 min after i.v. injection): 3.50 ± 1.08 %ID
- Biodistribution, Liver ([5]; 5 min after i.v. injection): About 30 %ID
- Biodistribution, Lungs ([5]; 5 min after i.v. injection): 1.69 ± 0.83 %ID
- Biodistribution, Muscle ([5]; 5 min after i.v. injection): 13.79 ± 4.85 %ID
- Biodistribution, Skin ([5]; 5 min after i.v. injection): 3.31 ± 0.74 %ID
- Biodistribution, Spleen ([5]; 5 min after i.v. injection): 0.36 ± 0.12 %ID
- Biodistribution, Stomach ([5]; 5 min after i.v. injection): 0.40 ± 0.12 %ID
- Biodistribution, Thyroid ([5]; 5 min after i.v. injection): 0.32 ± 0.18 %ID
- Biodistribution, Blood [5, 6]: 11.83 ± 1.99 %ID
- Biodistribution, Liver [5, 6]: 29.43 ± 5.60 %ID
- activity concentration in the thyroid gland ([5]; 5 min after injection): 1.69 ± 0.93 %ID/g
- uptake in the brain ([5]; 5 min after injection): 0.39 ± 0.13 %ID
- Biodistribution, Bladder ([5]; 1 h after i.v. injection): 0.01 ± 0.01 %ID
- Biodistribution, Blood ([5]; 1 h after i.v. injection): 0.71 ± 0.27 %ID
- Biodistribution, Bone ([5]; 1 h after i.v. injection): 1.21 ± 0.14 %ID
- Biodistribution, Brain ([5]; 1 h after i.v. injection): 0.03 ± 0.01 %ID
- Biodistribution, Heart ([5]; 1 h after i.v. injection): 0.12 ± 0.02 %ID
- Biodistribution, Intestines ([5]; 1 h after i.v. injection): 38.13 ± 1.49 %ID
- Biodistribution, Kidneys ([5]; 1 h after i.v. injection): 0.88 ± 0.14 %ID
- Biodistribution, Liver ([5]; 1 h after i.v. injection): 13.30 ± 0.69 %ID
- Biodistribution, Lungs ([5]; 1 h after i.v. injection): 0.17 ± 0.02 %ID
- Biodistribution, Muscle ([5]; 1 h after i.v. injection): 8.21 ± 0.77 %ID
- Biodistribution, Skin ([5]; 1 h after i.v. injection): 2.90 ± 1.07 %ID
- Biodistribution, Spleen ([5]; 1 h after i.v. injection): 0.05 ± 0.01 %ID
- Biodistribution, Stomach ([5]; 1 h after i.v. injection): 0.65 ± 0.18 %ID
- Biodistribution, Thyroid ([5]; 1 h after i.v. injection): 0.04 ± 0.03 %ID
- maximum excreted into the urine ([5]; 1 h after injection): 2.84 % ID
- Biodistribution, Bladder ([5]; 2 h after i.v. injection): 0.02 ± 0.03 %ID
- Biodistribution, Blood ([5]; 2 h after i.v. injection): 0.29 ± 0.09 %ID
- Biodistribution, Bone ([5]; 2 h after i.v. injection): 0.60 ± 0.29 %ID
- Biodistribution, Brain ([5]; 2 h after i.v. injection): 0.02 ± 0.01 %ID
- Biodistribution, Heart ([5]; 2 h after i.v. injection): 0.04 ± 0.01 %ID
- Biodistribution, Intestines ([5]; 2 h after i.v. injection): 53.24 ± 7.84 %ID
- Biodistribution, Kidneys ([5]; 2 h after i.v. injection): 0.43 ± 0.15 %ID
- Biodistribution, Liver ([5]; 2 h after i.v. injection): 6.57 ± 1.77 %ID
- Biodistribution, Lungs ([5]; 2 h after i.v. injection): 0.07 ± 0.03 %ID
- Biodistribution, Muscle ([5]; 2 h after i.v. injection): 3.91 ± 0.87 %ID
- Biodistribution, Skin ([5]; 2 h after i.v. injection): 1.25 ± 0.53 %ID
- Biodistribution, Spleen ([5]; 2 h after i.v. injection): 0.03 ± 0.01 %ID
- Biodistribution, Stomach ([5]; 2 h after i.v. injection): 0.63 ± 0.82 %ID
- Biodistribution, Thyroid ([5]; 2 h after i.v. injection): 0.05 ± 0.05 %ID
- activity in the hepatobiliary system ([5]; 2 h after injection): approximately 60 % ID
- Biodistribution, Bladder ([5]; 4 h after i.v. injection): 0.01 ± 0.01 %ID
- Biodistribution, Blood ([5]; 4 h after i.v. injection): about 0.13 %ID
- Biodistribution, Bone ([5]; 4 h after i.v. injection): 0.22 ± 0.14 %ID
- Biodistribution, Brain ([5]; 4 h after i.v. injection): 0.01 ± 0.00 %ID
- Biodistribution, Heart ([5]; 4 h after i.v. injection): 0.01 ± 0.00 %ID
- Biodistribution, Intestines ([5]; 4 h after i.v. injection): 41.40 ± 6.02 %ID
- Biodistribution, Kidneys ([5]; 4 h after i.v. injection): 0.16 ± 0.03 %ID
- Biodistribution, Liver ([5]; 4 h after i.v. injection): 3.41 ± 0.62 %ID
- Biodistribution, Lungs ([5]; 4 h after i.v. injection): 0.03 ± 0.01 %ID
- Biodistribution, Muscle ([5]; 4 h after i.v. injection): 1.57 ± 0.34 %ID
- Biodistribution, Skin ([5]; 4 h after i.v. injection): 0.56 ± 0.09 %ID
- Biodistribution, Spleen ([5]; 4 h after i.v. injection): 0.01 ± 0.01 %ID
- Biodistribution, Stomach ([5]; 4 h after i.v. injection): 1.22 ± 2.12 %ID
- Biodistribution, Thyroid ([5]; 4 h after i.v. injection): 0.06 ± 0.03 %ID
- Biodistribution, Blood ([5]; 4 h after i.v. injection, listed as 125I-labeled 1): 0.13 ± 0.01 %ID
- activity concentration in the thyroid gland ([5]; 4 h after injection): 0.42 ± 0.16 %ID/g
- activity concentration in the vital organs except liver ([5]; 4 h after injection): < 0.2 % ID/g
